# According to ChEMBL document CHEMBL1142148, “Antibiotic susceptibility profile of bifidobacteria as affected by oxgall, acid, and hydrogen peroxide stress” (2007):
# Key:
# Bifidobacterium animalis [1] = assay: Antimicrobial activity against Bifidobacterium animalis ATCC 27536; assay type: functional
# Summary of the method: (§1)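 Broth microdilution in MRS plus 0.05% L-cysteine-HCl. Mid-log culture adjusted to OD650 0.1, giving about 2.5 × 10^4 to 5.0 × 10^4 CFU/well, then added to twofold serial dilutions of agent. Plates incubated anaerobically at 37°C for 18 h and read at OD650. MIC is the lowest concentration matching the uninoculated blank OD, taken as the median of four repeats.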
# Bifidobacterium bifidum [2] = assay: Antimicrobial activity against Bifidobacterium bifidum R0071; assay type: functional; summary of the method: as §1
# Bifidobacterium bifidum [3] = assay: Antimicrobial activity against Bifidobacterium bifidum ATCC 15696; assay type: functional; summary of the method: as §1
# Bifidobacterium bifidum [4] = assay: Antimicrobial activity against Bifidobacterium bifidum BB12; assay type: functional; summary of the method: as §1
# Bifidobacterium breve [5] = assay: Antimicrobial activity against Bifidobacterium breve ATCC 15700; assay type: functional; summary of the method: as §1
# [6] = Antimicrobial activity against Bifidobacterium infantis ATCC 15697; assay type: functional, Bifidobacterium longum subsp. infantis; conditions: Bifidobacterium longum; summary of the method: as §1
# Bifidobacterium longum [7] = assay: Antimicrobial activity against Bifidobacterium longum ATCC 15708; assay type: functional; summary of the method: as §1
# Bifidobacterium longum [8] = assay: Antimicrobial activity against Bifidobacterium longum R0175; assay type: functional; summary of the method: as §1
# Bifidobacterium longum [9] = assay: Antimicrobial activity against Bifidobacterium longum P/N 601377; assay type: functional; summary of the method: as §1
# [10] = system: Bifidobacterium pseudolongum; assay: Antimicrobial activity against Bifidobacterium pseudolongum ATCC 25562; assay type: functional; summary of the method: as §1
# [11] = system: Bifidobacterium thermophilum; assay: Antimicrobial activity against Bifidobacterium thermophilum ATCC 25866; assay type: functional; summary of the method: as §1
# Bifidobacterium breve [12] = assay: Antimicrobial activity against Bifidobacterium breve R0070; assay type: functional; summary of the method: as §1
# Bifidobacterium animalis [13] = assay: Antimicrobial activity against 60 min 1 M HCl-stressed Bifidobacterium animalis ATCC 27536 after 18 hrs; assay type: functional
# Summary of the method: (§2)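 Mid-log MRS culture pelleted and resuspended in MRS broth brought to pH 2.0 with 1 M HCl, held anaerobically at 37°C for 60 min, then subcultured in MRS (pH 6.5) for 24 h anaerobically before MIC testing by broth microdilution (as for unstressed cells). Table footnote gives 18 h anaerobic regrowth after the stress. MIC is the median of four repetitions.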
# Bifidobacterium bifidum [14] = assay: Antimicrobial activity against 60 min 1 M HCl-stressed Bifidobacterium bifidum R0071 after 18 hrs; assay type: functional; summary of the method: as §2
# Bifidobacterium bifidum [15] = assay: Antimicrobial activity against 60 min 1 M HCl-stressed Bifidobacterium bifidum BB12 after 18 hrs; assay type: functional; summary of the method: as §2
# Bifidobacterium breve [16] = assay: Antimicrobial activity against 60 min 1 M HCl-stressed Bifidobacterium breve ATCC 15700 after 18 hrs; assay type: functional; summary of the method: as §2
# Bifidobacterium breve [17] = assay: Antimicrobial activity against 60 min 1 M HCl-stressed Bifidobacterium breve R0070 after 18 hrs; assay type: functional; summary of the method: as §2
# [18] = Antimicrobial activity against 60 min 1 M HCl-stressed Bifidobacterium infantis ATCC 15697 after 18 hrs; assay type: functional, Bifidobacterium longum subsp. infantis; conditions: Bifidobacterium longum; summary of the method: as §2
# Bifidobacterium longum [19] = assay: Antimicrobial activity against 60 min 1 M HCl-stressed Bifidobacterium longum ATCC 15707 after 18 hrs; assay type: functional; summary of the method: as §2
# Bifidobacterium longum [20] = assay: Antimicrobial activity against 60 min 1 M HCl-stressed Bifidobacterium longum R0175 after 18 hrs; assay type: functional; summary of the method: as §2
# Bifidobacterium longum [21] = assay: Antimicrobial activity against 60 min 1 M HCl-stressed Bifidobacterium longum P/N 601377 after 18 hrs; assay type: functional; summary of the method: as §2
# [22] = system: Bifidobacterium pseudolongum; assay: Antimicrobial activity against 60 min 1 M HCl-stressed Bifidobacterium pseudolongum ATCC 25562 after 18 hrs; assay type: functional; summary of the method: as §2
# [23] = system: Bifidobacterium thermophilum; assay: Antimicrobial activity against 60 min 1 M HCl-stressed Bifidobacterium thermophilum ATCC 25866 after 18 hrs; assay type: functional; summary of the method: as §2
# Bifidobacterium animalis [24] = assay: Antimicrobial activity against 90 mins oxgall-stressed Bifidobacterium animalis ATCC 27536 after 18 hrs; assay type: functional
# Summary of the method: (§3)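 Cells pelleted from mid-log MRS culture and resuspended in MRS (initial pH 6.5) with 0.3% (wt/vol) oxgall for 90 min anaerobically at 37°C. They were then regrown in MRS pH 6.5 for 24 h (footnote: 18 h) anaerobically and tested for MIC by the same broth microdilution assay. Median of four repetitions.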
# Bifidobacterium bifidum [25] = assay: Antimicrobial activity against 90 mins oxgall-stressed Bifidobacterium bifidum R0071 after 18 hrs; assay type: functional; summary of the method: as §3
# Bifidobacterium bifidum [26] = assay: Antimicrobial activity against 90 mins oxgall-stressed Bifidobacterium bifidum ATCC 15696 after 18 hrs; assay type: functional; summary of the method: as §3
# Bifidobacterium bifidum [27] = assay: Antimicrobial activity against 90 mins oxgall-stressed Bifidobacterium bifidum BB12 after 18 hrs; assay type: functional; summary of the method: as §3
# Bifidobacterium breve [28] = assay: Antimicrobial activity against 90 mins oxgall-stressed Bifidobacterium breve ATCC 15700 after 18 hrs; assay type: functional; summary of the method: as §3
# Bifidobacterium breve [29] = assay: Antimicrobial activity against 90 mins oxgall-stressed Bifidobacterium breve R0070 after 18 hrs; assay type: functional; summary of the method: as §3
# [30] = Antimicrobial activity against 90 mins oxgall-stressed Bifidobacterium infantis ATCC 15697 after 18 hrs; assay type: functional, Bifidobacterium longum subsp. infantis; conditions: Bifidobacterium longum; summary of the method: as §3
# Bifidobacterium longum [31] = assay: Antimicrobial activity against 90 mins oxgall-stressed Bifidobacterium longum ATCC 15707 after 18 hrs; assay type: functional; summary of the method: as §3
# Bifidobacterium longum [32] = assay: Antimicrobial activity against 90 mins oxgall-stressed Bifidobacterium longum ATCC 15708 after 18 hrs; assay type: functional; summary of the method: as §3
# Bifidobacterium longum [33] = assay: Antimicrobial activity against Bifidobacterium longum ATCC 15707; assay type: functional; summary of the method: as §1
# Bifidobacterium longum [34] = assay: Antimicrobial activity against 90 mins oxgall-stressed Bifidobacterium longum R0175 after 18 hrs; assay type: functional; summary of the method: as §3
# Bifidobacterium longum [35] = assay: Antimicrobial activity against 90 mins oxgall-stressed Bifidobacterium longum P/N 601377 after 18 hrs; assay type: functional; summary of the method: as §3
# [36] = system: Bifidobacterium pseudolongum; assay: Antimicrobial activity against 90 mins oxgall-stressed Bifidobacterium pseudolongum ATCC 25562 after 18 hrs; assay type: functional; summary of the method: as §3
# [37] = system: Bifidobacterium thermophilum; assay: Antimicrobial activity against 90 mins oxgall-stressed Bifidobacterium thermophilum ATCC 25866 after 18 hrs; assay type: functional; summary of the method: as §3
# Bifidobacterium animalis [38] = assay: Antimicrobial activity against 90 mins hydrogen peroxide-stressed Bifidobacterium animalis ATCC 27536 after 18 hrs; assay type: functional
# Summary of the method: (§4)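 Stress applied for 90 min at 37°C under anaerobic conditions, using MRS (initial pH 6.5) containing H2O2 at each strain's own inhibitory concentration. The H2O2 level was set beforehand by microplate tolerance testing. Challenged cells were regrown in MRS for 24 h (footnote: 18 h) before MIC testing by broth microdilution. Median of four repetitions.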
# Bifidobacterium bifidum [39] = assay: Antimicrobial activity against 90 mins hydrogen peroxide-stressed Bifidobacterium bifidum R0071 after 18 hrs; assay type: functional; summary of the method: as §4
# Bifidobacterium bifidum [40] = assay: Antimicrobial activity against 90 mins hydrogen peroxide-stressed Bifidobacterium bifidum BB12 after 18 hrs; assay type: functional; summary of the method: as §4
# Bifidobacterium breve [41] = assay: Antimicrobial activity against 90 mins hydrogen peroxide-stressed Bifidobacterium breve ATCC 15700 after 18 hrs; assay type: functional; summary of the method: as §4
# Bifidobacterium breve [42] = assay: Antimicrobial activity against 90 mins hydrogen peroxide-stressed Bifidobacterium breve R0070 after 18 hrs; assay type: functional; summary of the method: as §4
# Bifidobacterium longum [43] = assay: Antimicrobial activity against 90 mins hydrogen peroxide-stressed Bifidobacterium longum ATCC 15707 after 18 hrs; assay type: functional; summary of the method: as §4
# Bifidobacterium longum [44] = assay: Antimicrobial activity against 90 mins hydrogen peroxide-stressed Bifidobacterium longum ATCC 15708 after 18 hrs; assay type: functional; summary of the method: as §4
# Bifidobacterium longum [45] = assay: Antimicrobial activity against 90 mins hydrogen peroxide-stressed Bifidobacterium longum R0175 after 18 hrs; assay type: functional; summary of the method: as §4
# Bifidobacterium longum [46] = assay: Antimicrobial activity against 90 mins hydrogen peroxide-stressed Bifidobacterium longum P/N 601377 after 18 hrs; assay type: functional; summary of the method: as §4
# [47] = system: Bifidobacterium thermophilum; assay: Antimicrobial activity against 90 mins hydrogen peroxide-stressed Bifidobacterium thermophilum ATCC 25866 after 18 hrs; assay type: functional; summary of the method: as §4
smiles,measurement,setting,value
CC1(C)S[C@@H]2[C@H](NC(=O)Cc3ccccc3)C(=O)N2[C@H]1C(=O)O [PENICILLIN G],MIC,Bifidobacterium animalis [1],0.98 µg/mL
same,MIC,Bifidobacterium bifidum [2],3.9 µg/mL
same,MIC,Bifidobacterium bifidum [3],0.98 µg/mL
same,MIC,Bifidobacterium bifidum [4],0.98 µg/mL
same,MIC,Bifidobacterium breve [5],0.98 µg/mL
same,MIC,[6],0.98 µg/mL
same,MIC,Bifidobacterium longum [7],0.98 µg/mL
same,MIC,Bifidobacterium longum [8],3.9 µg/mL
same,MIC,Bifidobacterium longum [9],0.98 µg/mL
same,MIC,[10],0.98 µg/mL
same,MIC,[11],0.98 µg/mL
same,MIC,Bifidobacterium breve [12],1.9 µg/mL
same,MIC,Bifidobacterium animalis [13],0.98 µg/mL
same,MIC,Bifidobacterium bifidum [14],1.9 µg/mL
same,MIC,Bifidobacterium bifidum [15],0.98 µg/mL
same,MIC,Bifidobacterium breve [16],0.98 µg/mL
same,MIC,Bifidobacterium breve [17],1.9 µg/mL
same,MIC,[18],0.98 µg/mL
same,MIC,Bifidobacterium longum [19],0.98 µg/mL
same,MIC,Bifidobacterium longum [20],0.98 µg/mL
same,MIC,Bifidobacterium longum [21],0.98 µg/mL
same,MIC,[22],0.98 µg/mL
same,MIC,[23],0.98 µg/mL
same,MIC,Bifidobacterium animalis [24],0.98 µg/mL
same,MIC,Bifidobacterium bifidum [25],0.98 µg/mL
same,MIC,Bifidobacterium bifidum [26],0.98 µg/mL
same,MIC,Bifidobacterium bifidum [27],0.98 µg/mL
same,MIC,Bifidobacterium breve [28],0.98 µg/mL
same,MIC,Bifidobacterium breve [29],0.98 µg/mL
same,MIC,[30],0.98 µg/mL
same,MIC,Bifidobacterium longum [31],0.98 µg/mL
same,MIC,Bifidobacterium longum [32],0.98 µg/mL
same,MIC,Bifidobacterium longum [33],0.98 µg/mL
same,MIC,Bifidobacterium longum [34],0.98 µg/mL
same,MIC,Bifidobacterium longum [35],0.98 µg/mL
same,MIC,[36],0.98 µg/mL
same,MIC,[37],0.98 µg/mL
same,MIC,Bifidobacterium animalis [38],0.98 µg/mL
same,MIC,Bifidobacterium bifidum [39],0.98 µg/mL
same,MIC,Bifidobacterium bifidum [40],0.98 µg/mL
same,MIC,Bifidobacterium breve [41],0.98 µg/mL
same,MIC,Bifidobacterium breve [42],0.98 µg/mL
same,MIC,Bifidobacterium longum [43],0.98 µg/mL
same,MIC,Bifidobacterium longum [44],0.98 µg/mL
same,MIC,Bifidobacterium longum [45],0.98 µg/mL
same,MIC,Bifidobacterium longum [46],0.98 µg/mL
same,MIC,[47],0.98 µg/mL
